Each structure is given as a SMILES string. Values after ≈ are worked out from the molar mass of the structure shown. Where only a bound is given, the exact number is not on record here.

Common to all, as to format: functional
One assay deals with Acinetobacter. Put plainly: In vitro antibacterial activity against Acinetobacter CMX 669. In short, it runs like this:
(§1)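 Agar dilution MIC: strains grown overnight in brain-heart infusion broth at 36 °C; test compound stock 2000 µg/mL serially diluted 2-fold into BHI agar for final 200 to 0.005 µg/mL; plates inoculated with about 10⁴ organisms, incubated 36 °C for 18 h. MIC (µg/mL) taken as lowest concentration giving no visible growth; ciprofloxacin run side by side as reference.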

A further assay concerns Escherichia coli. Put plainly: In vitro antibacterial activity against Escherichia coli Juhl. The gist of the method:
as §1

The test system of another assay is Klebsiella aerogenes. In words: In vitro antibacterial activity against Enterobacter aerogenes ATCC 13048. In short, it runs like this: as §1
Assay [1] has as its system Pseudomonas aeruginosa. In words: In vitro antibacterial activity against Pseudomonas aeruginosa 5007. The gist of the method: as §1
Assay [2] concerns Pseudomonas aeruginosa. Put plainly: In vitro antibacterial activity against Pseudomonas aeruginosa K799/WT. In short, it runs like this: as §1
Assay [3] has as its system Staphylococcus aureus. In words: In vitro antibacterial activity against Staphylococcus aureus 45. In short, it runs like this: as §1
Assay [4] deals with Staphylococcus aureus. In words: In vitro antibacterial activity against Staphylococcus aureus CMX 686B. In short, it runs like this:
as §1

The test system of assay [5] is Staphylococcus epidermidis. Put plainly: In vitro antibacterial activity against Staphylococcus epidermidis 3519. The gist of the method: as §1
Another assay concerns Streptococcus agalactiae. In words: In vitro antibacterial activity against Streptococcus agalactiae CMS 508. In short, it runs like this: as §1
The subject of assay [6] is Staphylococcus aureus. Put plainly: In vitro antibacterial activity against Staphylococcus aureus ATCC 6538P. The gist of the method: as §1
The next assay deals with Streptococcus equinus. Put plainly: In vitro antibacterial activity against Streptococcus bovis A5169. The gist of the method:
as §1

A further assay concerns Enterococcus faecium. In words: In vitro antibacterial activity against Streptococcus faecium ATCC 8043. In short, it runs like this:
as §1

The subject of a further assay is Streptococcus pyogenes. In words: In vitro antibacterial activity against Streptococcus pyogenes 930. The gist of the method:
as §1

The next assay relates to Klebsiella pneumoniae. Put plainly: In vitro antibacterial activity against Klebsiella pneumoniae 8045. The gist of the method:
as §1

In assay [7] the test system is Staphylococcus aureus. In words: In vitro antibacterial activity against Staphylococcus aureus A5177. In short, it runs like this: as §1

The MIC is the least concentration at which growth counts as inhibited. Read a high MIC as weaker potency. In the case of `CCn1cc(C(=O)O)c(=O)c2cc(F)c(C3=NCCCO3)cc21`, the MIC in the assay on Acinetobacter was over 100 µg/mL; in the assay on Escherichia coli, 50 µg/mL (≈ 157 µM); against Klebsiella aerogenes it was over 100 µg/mL; against Pseudomonas aeruginosa [1], over 100 µg/mL; in the assay on Pseudomonas aeruginosa [2], over 100 µg/mL; against Staphylococcus aureus [3], over 100 µg/mL. Also, the minimum inhibitory concentration (MIC) with Staphylococcus aureus [4] is 50 µg/mL (≈ 157 µM); in assay [5], over 100 µg/mL; in the assay with Streptococcus agalactiae, over 100 µg/mL; against Staphylococcus aureus [6], 50 µg/mL (≈ 157 µM); against Streptococcus equinus, over 100 µg/mL; against Enterococcus faecium, over 100 µg/mL. Further, the MIC was over 100 µg/mL against Streptococcus pyogenes, 25 µg/mL (≈ 78.5 µM) against Klebsiella pneumoniae and over 100 µg/mL in the assay with Staphylococcus aureus [7].

With `CCn1cc(C(=O)O)c(=O)c2cc(F)c(-c3cocn3)cc21`, the MIC was 50 µg/mL (≈ 165 µM) with Acinetobacter; 12.5 µg/mL (≈ 41.4 µM) with Escherichia coli; 12.5 µg/mL (≈ 41.4 µM) against Klebsiella aerogenes; over 100 µg/mL with Pseudomonas aeruginosa [1]; 100 µg/mL (≈ 331 µM) in the assay on Pseudomonas aeruginosa [2]; 25 µg/mL (≈ 82.7 µM) in the assay with Staphylococcus aureus [3]. Besides, the minimal inhibitory concentration (MIC) against Staphylococcus aureus [4] was 6.2 µg/mL (≈ 20.5 µM); in [5], 12.5 µg/mL (≈ 41.4 µM); against Streptococcus agalactiae, over 100 µg/mL; in the assay with Staphylococcus aureus [6], 6.2 µg/mL (≈ 20.5 µM); against Streptococcus equinus, over 100 µg/mL; with Enterococcus faecium it was over 100 µg/mL. Further, the minimal inhibitory concentration (MIC) in the assay with Streptococcus pyogenes is over 100 µg/mL; in the assay on Klebsiella pneumoniae it was 6.2 µg/mL (≈ 20.5 µM); in the assay with Staphylococcus aureus [7], 12.5 µg/mL (≈ 41.4 µM).

`CCn1cc(C(=O)O)c(=O)c2cc(F)c(-c3coc(C)n3)cc21`: the MIC with Acinetobacter turned out to be 12.5 µg/mL (≈ 39.5 µM); in the assay on Escherichia coli it was 6.2 µg/mL (≈ 19.6 µM); in the assay with Klebsiella aerogenes it was 50 µg/mL (≈ 158 µM); against Pseudomonas aeruginosa [1] it was 50 µg/mL (≈ 158 µM); with Pseudomonas aeruginosa [2], 50 µg/mL (≈ 158 µM); against Staphylococcus aureus [3], 3.1 µg/mL (≈ 9.8 µM). The minimum inhibitory concentration (MIC) came out at 0.78 µg/mL (≈ 2.47 µM) against Staphylococcus aureus [4]; 3.1 µg/mL (≈ 9.8 µM) in assay [5]; 50 µg/mL (≈ 158 µM) in the assay on Streptococcus agalactiae; 1.56 µg/mL (≈ 4.93 µM) in the assay with Staphylococcus aureus [6]; 100 µg/mL (≈ 316 µM) in the assay on Streptococcus equinus; 100 µg/mL (≈ 316 µM) in the assay with Enterococcus faecium. In addition, the minimum inhibitory concentration (MIC) against Streptococcus pyogenes was 100 µg/mL (≈ 316 µM); with Klebsiella pneumoniae, 3.1 µg/mL (≈ 9.8 µM); against Staphylococcus aureus [7], 3.1 µg/mL (≈ 9.8 µM).

With `CCn1cc(C(=O)O)c(=O)c2cc(F)c(C(=O)NCCO)cc21`, the minimum inhibitory concentration (MIC) in the assay on Acinetobacter is over 100 µg/mL; against Escherichia coli, 50 µg/mL (≈ 155 µM); against Klebsiella aerogenes, over 100 µg/mL; in the assay with Pseudomonas aeruginosa [1] it was over 100 µg/mL; against Pseudomonas aeruginosa [2] it was over 100 µg/mL; against Staphylococcus aureus [3] it was over 100 µg/mL. In addition, the MIC (in the assay with Staphylococcus aureus [4]; in assay [5]; in the assay with Streptococcus agalactiae; with Staphylococcus aureus [6]; against Streptococcus equinus; in the assay on Enterococcus faecium) was over 100 µg/mL throughout. Besides, the MIC is over 100 µg/mL against Streptococcus pyogenes, 50 µg/mL (≈ 155 µM) with Klebsiella pneumoniae and over 100 µg/mL against Staphylococcus aureus [7].

As to `CCn1cc(C(=O)O)c(=O)c2cc(F)c(-c3coc(N)n3)cc21`, the MIC in the assay on Acinetobacter is over 100 µg/mL; in the assay with Escherichia coli it was 50 µg/mL (≈ 158 µM); against Klebsiella aerogenes, 50 µg/mL (≈ 158 µM); against Pseudomonas aeruginosa [1], over 100 µg/mL; in the assay on Pseudomonas aeruginosa [2], over 100 µg/mL; against Staphylococcus aureus [3], 50 µg/mL (≈ 158 µM). Besides, the MIC is 12.5 µg/mL (≈ 39.4 µM) in the assay with Staphylococcus aureus [4]; 50 µg/mL (≈ 158 µM) in assay [5]; 100 µg/mL (≈ 315 µM) with Streptococcus agalactiae; 12.5 µg/mL (≈ 39.4 µM) in the assay with Staphylococcus aureus [6]; over 100 µg/mL with Streptococcus equinus; over 100 µg/mL with Enterococcus faecium. Moreover, the values for the MIC in the assay with Streptococcus pyogenes, with Klebsiella pneumoniae and in the assay with Staphylococcus aureus [7] were 100 µg/mL (≈ 315 µM), 25 µg/mL (≈ 78.8 µM) and 25 µg/mL (≈ 78.8 µM), respectively.

For the molecule `CCn1cc(C(=O)O)c(=O)c2cc(F)c(C3=NCCO3)cc21`, the MIC was 50 µg/mL (≈ 164 µM) against Acinetobacter; 12.5 µg/mL (≈ 41.1 µM) in the assay with Escherichia coli; 12.5 µg/mL (≈ 41.1 µM) against Klebsiella aerogenes; over 100 µg/mL with Pseudomonas aeruginosa [1]; over 100 µg/mL against Pseudomonas aeruginosa [2]; 50 µg/mL (≈ 164 µM) in the assay with Staphylococcus aureus [3]. In addition, the minimum inhibitory concentration (MIC) in the assay with Staphylococcus aureus [4] was 12.5 µg/mL (≈ 41.1 µM); in [5] it was 50 µg/mL (≈ 164 µM); against Streptococcus agalactiae it was over 100 µg/mL; with Staphylococcus aureus [6], 25 µg/mL (≈ 82.2 µM); against Streptococcus equinus it was over 100 µg/mL; with Enterococcus faecium, over 100 µg/mL. Also, the MIC is over 100 µg/mL in the assay with Streptococcus pyogenes, 6.2 µg/mL (≈ 20.4 µM) with Klebsiella pneumoniae and 25 µg/mL (≈ 82.2 µM) against Staphylococcus aureus [7].

For the molecule `O=C(O)c1cn(C2CC2)c2cc(N3CCNCC3)c(F)cc2c1=O` [CIPROFLOXACIN], the minimum inhibitory concentration (MIC) against Acinetobacter is 0.78 µg/mL (≈ 2.35 µM); against Klebsiella aerogenes, 0.05 µg/mL (≈ 0.151 µM); in the assay with Pseudomonas aeruginosa [1] it was 0.2 µg/mL (≈ 0.604 µM); against Pseudomonas aeruginosa [2] it was 0.2 µg/mL (≈ 0.604 µM); against Staphylococcus aureus [3], 1.56 µg/mL (≈ 4.71 µM); against Staphylococcus aureus [4], 0.2 µg/mL (≈ 0.604 µM). Also, the minimum inhibitory concentration (MIC) was determined as 0.39 µg/mL (≈ 1.18 µM) in assay [5]; 0.39 µg/mL (≈ 1.18 µM) against Streptococcus agalactiae; 0.1 µg/mL (≈ 0.302 µM) against Staphylococcus aureus [6]; 1.56 µg/mL (≈ 4.71 µM) in the assay on Streptococcus equinus; 0.39 µg/mL (≈ 1.18 µM) in the assay with Enterococcus faecium; 0.39 µg/mL (≈ 1.18 µM) in the assay with Streptococcus pyogenes. Also, the minimal inhibitory concentration (MIC) came to 0.02 µg/mL (≈ 0.0604 µM) in the assay with Klebsiella pneumoniae and 0.39 µg/mL (≈ 1.18 µM) in the assay on Staphylococcus aureus [7].

On to `CCn1cc(C(=O)O)c(=O)c2cc(F)c(-c3ccc(C)o3)cc21`, for which the MIC was 25 µg/mL (≈ 79.3 µM) against Acinetobacter; 12.5 µg/mL (≈ 39.6 µM) with Escherichia coli; 12.5 µg/mL (≈ 39.6 µM) in the assay with Klebsiella aerogenes; over 100 µg/mL in the assay on Pseudomonas aeruginosa [1]; over 100 µg/mL in the assay on Pseudomonas aeruginosa [2]; 1.56 µg/mL (≈ 4.95 µM) against Staphylococcus aureus [3]. Also, the minimum inhibitory concentration (MIC) in the assay on Staphylococcus aureus [4] was 0.78 µg/mL (≈ 2.47 µM); in [5], 1.56 µg/mL (≈ 4.95 µM); against Streptococcus agalactiae it was 50 µg/mL (≈ 159 µM); against Staphylococcus aureus [6], 1.56 µg/mL (≈ 4.95 µM); in the assay on Streptococcus equinus, over 100 µg/mL; with Enterococcus faecium, over 100 µg/mL. Further, the minimum inhibitory concentration (MIC) against Streptococcus pyogenes was 50 µg/mL (≈ 159 µM); against Klebsiella pneumoniae, 6.2 µg/mL (≈ 19.7 µM); against Staphylococcus aureus [7] it was 1.56 µg/mL (≈ 4.95 µM).

As for `CCn1cc(C(=O)O)c(=O)c2cc(F)c(C3=NC(C)(C)CO3)cc21`, the MIC in the assay with Acinetobacter is over 100 µg/mL; against Escherichia coli it was over 100 µg/mL; with Klebsiella aerogenes it was over 100 µg/mL; in the assay on Pseudomonas aeruginosa [1], over 100 µg/mL; in the assay with Pseudomonas aeruginosa [2] it was over 100 µg/mL; in the assay on Staphylococcus aureus [3] it was 100 µg/mL (≈ 301 µM). The minimum inhibitory concentration (MIC) against Staphylococcus aureus [4] was 12.5 µg/mL (≈ 37.6 µM); in assay [5], 50 µg/mL (≈ 150 µM); against Streptococcus agalactiae it was over 100 µg/mL; in the assay on Staphylococcus aureus [6], 25 µg/mL (≈ 75.2 µM); in the assay with Streptococcus equinus, over 100 µg/mL; against Enterococcus faecium, over 100 µg/mL. Also, the minimum inhibitory concentration (MIC) against Streptococcus pyogenes was over 100 µg/mL; in the assay on Klebsiella pneumoniae it was 100 µg/mL (≈ 301 µM); against Staphylococcus aureus [7], 25 µg/mL (≈ 75.2 µM).

On to `CCn1cc(C(=O)O)c(=O)c2cc(F)c(C(=O)O)cc21`, for which the minimum inhibitory concentration (MIC) in the assay on Acinetobacter, with Escherichia coli, against Klebsiella aerogenes, in the assay with Pseudomonas aeruginosa [1], against Pseudomonas aeruginosa [2] and in the assay on Staphylococcus aureus [3] was over 100 µg/mL each time. Also, the MIC (in the assay on Staphylococcus aureus [4]; in [5]; in the assay on Streptococcus agalactiae; against Staphylococcus aureus [6]; in the assay on Streptococcus equinus; against Enterococcus faecium) was over 100 µg/mL each time. For the same molecule, the MIC in the assay with Streptococcus pyogenes, in the assay on Klebsiella pneumoniae and against Staphylococcus aureus [7] was over 100 µg/mL in each case.

As to `CCn1cc(C(=O)O)c(=O)c2cc(F)c(-c3c[nH]cn3)cc21.Cl`, the MIC was over 100 µg/mL against Acinetobacter; 25 µg/mL in the assay on Escherichia coli; 50 µg/mL in the assay on Klebsiella aerogenes; over 100 µg/mL in the assay on Pseudomonas aeruginosa [1]; over 100 µg/mL in the assay on Pseudomonas aeruginosa [2]; 50 µg/mL in the assay with Staphylococcus aureus [3]. The MIC is 12.5 µg/mL with Staphylococcus aureus [4]; 50 µg/mL in assay [5]; 50 µg/mL against Streptococcus agalactiae; 12.5 µg/mL against Staphylococcus aureus [6]; over 100 µg/mL in the assay with Streptococcus equinus; over 100 µg/mL with Enterococcus faecium. Also, the minimum inhibitory concentration (MIC) was 50 µg/mL against Streptococcus pyogenes, 12.5 µg/mL against Klebsiella pneumoniae and 25 µg/mL with Staphylococcus aureus [7].

Values taken from ChEMBL document CHEMBL1125111, “The synthesis and antibacterial activities of quinolones containing five- and six-membered heterocyclic substituents at the 7-position” (1990).
